{
  "source": "paper PMC10155261",
  "about": "(European journal of medicinal chemistry, 2022)",
  "key": {"hLPA5 [1]": {"target": "T1, hLPA5 (Homo sapiens, UniProt Q9H1C0)", "T1 sequence (Q9H1C0 whole entry)": "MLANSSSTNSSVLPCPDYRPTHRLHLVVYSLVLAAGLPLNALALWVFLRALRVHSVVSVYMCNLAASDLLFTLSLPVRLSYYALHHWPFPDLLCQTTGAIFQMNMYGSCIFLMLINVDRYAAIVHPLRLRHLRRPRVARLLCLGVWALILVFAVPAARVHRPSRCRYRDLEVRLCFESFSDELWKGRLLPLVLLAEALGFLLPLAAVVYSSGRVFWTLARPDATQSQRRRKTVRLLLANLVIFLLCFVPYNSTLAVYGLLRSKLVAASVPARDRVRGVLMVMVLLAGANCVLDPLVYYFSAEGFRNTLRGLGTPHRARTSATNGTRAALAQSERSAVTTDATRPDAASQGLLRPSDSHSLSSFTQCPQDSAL", "experiment": "LPA5 calcium mobilization assay", "format": "cell-based", "conditions": "calcium assay", "summary_of_the_method": "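RH7777-hLPA5 cells were plated on poly-D-lysine at 20,000 cells/well in 0.2% FBS medium for 18–20 h at 37 °C. They were loaded 45 min with Calcium 5 dye in HBSS, 20 mM HEPES and 2.5 mM probenecid, pH 7.4. Eight test-compound concentrations were pre-incubated for 15 min at 37 °C, then hexadecyl LPA 16:0 EC80 (30 nM) was added at 10 s. Fluorescence (485/525 nm) was read every 1 s for 90 s. IC50 came from a three-parameter logistic fit of RFU. Duplicate determinations; two or at least three independent experiments.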"}, "hLPA5 [2]": {"target": "T1, hLPA5", "experiment": "LPA5 TR-FRET Lance Ultra cAMP assay", "format": "cell-based", "conditions": "cAMP assay"}, "LPA1–LPA4 receptors": {"test_system": "LPA1–LPA4 receptors", "experiment": "LPA1–LPA3 calcium mobilization", "format": "cell-based", "conditions": "10 μM in Ca2+ for LPA1–LPA3 and cAMP for LPA4", "summary_of_the_method": "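Selectivity was tested with test compound at 10 μM. LPA1–LPA3 calcium mobilization was run externally in CHO cells over-expressing each receptor, under the provider's protocols. LPA4 was a TR-FRET cAMP assay in LPA4-overexpressing CHO cells, following the LPA5 cAMP method but against 250 nM hexadecyl LPA 16:0 (EC80).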"}, "[3]": {"test_system": ">50 GPCRs (NIMH Psychoactive Drug Screening Program panel)", "experiment": "NIMH PDSP radioligand binding panel", "conditions": "< 50% inhibition at 10 μM or pKi ≤ 6"}, "dopamine D3": {"target": "dopamine D3 (Homo sapiens, UniProt P35462)", "sequence (P35462 whole entry)": "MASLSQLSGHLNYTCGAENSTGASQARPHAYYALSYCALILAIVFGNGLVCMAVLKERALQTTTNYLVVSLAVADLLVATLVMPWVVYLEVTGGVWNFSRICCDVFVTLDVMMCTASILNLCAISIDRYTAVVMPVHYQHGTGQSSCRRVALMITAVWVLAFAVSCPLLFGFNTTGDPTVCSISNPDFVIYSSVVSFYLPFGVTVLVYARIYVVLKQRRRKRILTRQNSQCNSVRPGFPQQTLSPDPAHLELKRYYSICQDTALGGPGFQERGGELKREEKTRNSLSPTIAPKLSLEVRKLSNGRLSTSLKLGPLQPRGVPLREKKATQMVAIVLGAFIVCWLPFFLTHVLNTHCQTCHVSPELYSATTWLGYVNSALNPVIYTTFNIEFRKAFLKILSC", "experiment": "NIMH PDSP radioligand binding, D3"}, "[4]": {"experiment": "Metabolic stability in rat liver microsomes", "format": "in vitro ADME", "conditions": "pH 7.4", "summary_of_the_method": "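Rat liver microsomes (0.5 mg/mL protein) were used in 100 mM potassium phosphate, pH 7.4, at 37 °C, with NADPH at 1 mM final. Samples were taken at 0, 5, 15, 30 and 45 min and quenched 1:1 in cold acetonitrile containing labetalol and glyburide. Parent was measured by LC-MS/MS, and half-life and in vitro clearance were calculated. Two independent experiments in duplicate.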"}, "[5]": {"experiment": "Bidirectional MDCK-MDR1 permeability", "format": "in vitro ADME", "conditions": "dog", "summary_of_the_method": "(§1)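 MDCK-mdr1 cells (passage 5) were grown on polycarbonate Transwell supports for 3 days and rinsed with warm HBSS. They were pre-incubated 30 min at 37 °C in HBSS with 10 mM HEPES and 0.25% BSA, pH 7.4, then TEER was measured. Test compound at 10 μM went to the apical donor (A-to-B) or basolateral donor (B-to-A) side, at 37 °C with light agitation. Receiver was sampled at 30, 60 and 90 min and analysed by LC-MS/MS. Papp came from dQ/dt, area 1.12 cm2 and initial donor concentration. Atenolol and propranolol were references.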"}, "P-glycoprotein (MDR1)": {"test_system": "P-glycoprotein (MDR1)", "experiment": "Bidirectional MDCK-MDR1 permeability", "format": "in vitro ADME", "conditions": "dog, MDCK-MDR1, pH 7.4", "summary_of_the_method": "as §1"}, "Plasma protein binding": {"experiment": "Plasma protein binding", "format": "in vitro ADME", "conditions": "rat", "summary_of_the_method": "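Equilibrium dialysis: test compound or controls at 1 μM in rat plasma, in triplicate, against buffer across a 12–14K MWCO cellulose membrane. Incubation ran 6 h at 37 °C with light agitation to equilibrium. Plasma and buffer were extracted with cold acetonitrile/methanol (1:1) and quantified by LC-MS/MS against standard curves. Acebutolol (low-bound) and warfarin (high-bound) served as controls.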"}, "[6]": {"test_system": "CFA-induced nociceptive hypersensitivity in rats", "experiment": "CFA-induced inflammatory pain model, von Frey mechanical nociception", "format": "in vivo, Sprague-Dawley rats", "conditions": "i.p."}, "[7]": {"test_system": "CCI-induced mechanical allodynia in rats", "experiment": "Chronic constriction injury", "format": "in vivo, Sprague-Dawley rats", "conditions": "i.p., 17.8 mg/kg"}, "[8]": {"test_system": "fentanyl-induced mechanical hypersensitivity in rats", "experiment": "Fentanyl", "format": "in vivo", "conditions": "i.p."}, "[9]": {"test_system": "locomotor activity in rats", "experiment": "Locomotor activity", "format": "in vivo", "conditions": "17.8 mg/kg i.p., 60 min pretreatment, P > 0.05"}},
  "data": [
    {"smiles": "C#CC1CCN(C(=O)c2cn(-c3ccc4scc(C)c4c3)c(=O)c3cc(OC)c(OC)cc23)CC1", "note": "[Compound 66, 4-(4-Ethynylpiperidine-1-carbonyl)-6,7-dimethoxy-2-(3-methylbenzo[b]thiophen-5-yl)isoquinoli-n-1(2H)-one]", "values": [
      {"measurement": "fold more potent than the 4-fluoro analog 65", "setting": "hLPA5 [1]", "result": 2, "unit": "fold"},
      {"measurement": "fold less potent than 2", "setting": "hLPA5 [2]", "result": 1.7, "unit": "fold"},
      {"measurement": "LPA1–LPA4 inhibition", "setting": "LPA1–LPA4 receptors", "result": "<50", "unit": "%"},
      {"measurement": "affinity for panel receptors", "setting": "[3]", "result": "no significant affinity for most of the receptors"},
      {"measurement": "Ki", "setting": "dopamine D3", "result": 380, "unit": "nM"},
      {"measurement": "CLint scaled at 0.75 h", "setting": "[4]", "result": 74.7, "unit": "mL/min/kg"},
      {"measurement": "Papp A→B at 90 min, 10 μM", "setting": "[5]; MDCK-MDR1, pH 7.4", "result": 30.4, "unit": "×10⁻⁶ cm/s"},
      {"measurement": "Papp B→A at 90 min, 10 μM", "setting": "[5]; MDCK-MDR1, pH 7.4, Papp (B-to-A), MDCK-MDR1 Transwell, 10 μM", "result": 38.7, "unit": "×10⁻⁶ cm/s"},
      {"measurement": "efflux ratio at 90 min, 10 μM", "setting": "P-glycoprotein (MDR1)", "result": "< 2.5"},
      {"measurement": "fraction unbound at 6 h, 1 μM", "setting": "Plasma protein binding", "result": 0.01},
      {"measurement": "effect on CFA-induced nociceptive hypersensitivity", "setting": "[6]; 17.8 mg/kg", "result": "markedly alleviated nociceptive hypersensitivity"},
      {"measurement": "duration of effect in CFA model", "setting": "[6]; 65 and 66 at 17.8 mg/kg, 2 at 32 mg/kg", "result": "~ 5 h"},
      {"measurement": "effect on CCI-induced mechanical allodynia", "setting": "[7]", "result": "completely reversed this hypersensitivity condition"},
      {"measurement": "dose achieving statistical significance in OIH model", "setting": "[8]", "result": 5.6, "unit": "mg/kg"},
      {"measurement": "effect on fentanyl-induced mechanical hypersensitivity (OIH)", "setting": "[8]", "result": "dose-dependently and significantly mitigated this mechanical hypersensitivity"},
      {"measurement": "effect on locomotor activity", "setting": "[9]", "result": "did not have any measurable effect on the locomotor activity"}
    ]}
  ]
}
